Test results as given in ChEMBL document CHEMBL1131454 (J Med Chem, 1998).

Key:
Progesterone receptor [1] = target: T1, Progesterone receptor (Homo sapiens, UniProt P06401); assay: Agonistic activity to the human progesterone receptor (hPR)assayed in CV-1 cells in cotransfection assay.; format: functional, cell-based
T1 sequence (P06401 whole entry): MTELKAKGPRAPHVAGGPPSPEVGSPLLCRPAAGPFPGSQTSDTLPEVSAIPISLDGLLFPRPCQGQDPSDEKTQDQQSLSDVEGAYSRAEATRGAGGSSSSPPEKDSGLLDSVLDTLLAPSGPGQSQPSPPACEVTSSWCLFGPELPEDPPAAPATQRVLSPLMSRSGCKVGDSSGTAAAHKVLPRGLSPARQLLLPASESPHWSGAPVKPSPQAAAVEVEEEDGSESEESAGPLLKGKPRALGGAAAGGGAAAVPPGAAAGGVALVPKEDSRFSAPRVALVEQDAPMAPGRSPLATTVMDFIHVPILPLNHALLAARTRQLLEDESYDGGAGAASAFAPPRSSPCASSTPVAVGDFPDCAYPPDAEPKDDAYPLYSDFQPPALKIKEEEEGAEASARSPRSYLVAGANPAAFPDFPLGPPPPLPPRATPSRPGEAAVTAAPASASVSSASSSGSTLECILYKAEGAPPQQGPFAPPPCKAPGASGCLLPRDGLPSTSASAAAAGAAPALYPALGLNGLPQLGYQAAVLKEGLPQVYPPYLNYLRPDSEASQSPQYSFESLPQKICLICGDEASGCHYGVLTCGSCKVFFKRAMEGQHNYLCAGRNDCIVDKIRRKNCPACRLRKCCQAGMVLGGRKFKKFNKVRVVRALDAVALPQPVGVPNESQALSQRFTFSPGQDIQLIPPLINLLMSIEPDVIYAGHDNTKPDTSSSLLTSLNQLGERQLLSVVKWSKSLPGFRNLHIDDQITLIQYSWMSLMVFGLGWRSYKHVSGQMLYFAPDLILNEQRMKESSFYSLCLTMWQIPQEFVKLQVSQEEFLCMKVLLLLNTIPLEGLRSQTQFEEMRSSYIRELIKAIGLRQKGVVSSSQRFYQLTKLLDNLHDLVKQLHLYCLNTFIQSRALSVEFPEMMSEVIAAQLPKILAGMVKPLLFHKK

Progesterone receptor [2] = target: T1, Progesterone receptor; assay: Antagonistic activity was determined in Human progesterone receptor(hPR) of CV-1 cells in cotransfection assay.; format: functional, cell-based
Progesterone receptor [3] = target: T1, Progesterone receptor; assay: The binding affinity on Human progesterone receptor (hPR-A) using progesterone as radioligand.
[4] = target: T2, Progesterone receptor (Homo sapiens) (UniProt P06401); assay: Agonist efficacy for human progesterone receptor (hPR) was compared to that of progesterone (100%); format: functional
T2 sequence (whole entry): T1 sequence (P06401 whole entry)
How it was run: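 Cotransfection assay in CV-1 cells transiently transfected by calcium phosphate coprecipitation with hPR plasmid, MTV-LUC reporter, pRS-β-Gal and filler DNA. Full dose–response curves from 10^-12 to 10^-5 M were run. […] Values are the mean of at least three experiments with triplicate determinations, or of two experiments, or a single experiment.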

[5] = target: T2, Progesterone receptor (Homo sapiens); assay: Human progesterone receptor (hPR) antagonist efficacy was determined as a function (%) of maximal inhibition of progesterone at EC50 value.; format: functional
How it was run: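 hPR antagonist-mode cotransfection in CV-1 cells transiently transfected by calcium phosphate coprecipitation with hPR plasmid, MTV-LUC reporter, pRS-β-Gal and filler DNA. […] Values come from one, two, or at least three experiments in triplicate.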

Androgen receptor [6] = target: T3, Androgen receptor (Homo sapiens, UniProt P10275)
T3 sequence (P10275 whole entry): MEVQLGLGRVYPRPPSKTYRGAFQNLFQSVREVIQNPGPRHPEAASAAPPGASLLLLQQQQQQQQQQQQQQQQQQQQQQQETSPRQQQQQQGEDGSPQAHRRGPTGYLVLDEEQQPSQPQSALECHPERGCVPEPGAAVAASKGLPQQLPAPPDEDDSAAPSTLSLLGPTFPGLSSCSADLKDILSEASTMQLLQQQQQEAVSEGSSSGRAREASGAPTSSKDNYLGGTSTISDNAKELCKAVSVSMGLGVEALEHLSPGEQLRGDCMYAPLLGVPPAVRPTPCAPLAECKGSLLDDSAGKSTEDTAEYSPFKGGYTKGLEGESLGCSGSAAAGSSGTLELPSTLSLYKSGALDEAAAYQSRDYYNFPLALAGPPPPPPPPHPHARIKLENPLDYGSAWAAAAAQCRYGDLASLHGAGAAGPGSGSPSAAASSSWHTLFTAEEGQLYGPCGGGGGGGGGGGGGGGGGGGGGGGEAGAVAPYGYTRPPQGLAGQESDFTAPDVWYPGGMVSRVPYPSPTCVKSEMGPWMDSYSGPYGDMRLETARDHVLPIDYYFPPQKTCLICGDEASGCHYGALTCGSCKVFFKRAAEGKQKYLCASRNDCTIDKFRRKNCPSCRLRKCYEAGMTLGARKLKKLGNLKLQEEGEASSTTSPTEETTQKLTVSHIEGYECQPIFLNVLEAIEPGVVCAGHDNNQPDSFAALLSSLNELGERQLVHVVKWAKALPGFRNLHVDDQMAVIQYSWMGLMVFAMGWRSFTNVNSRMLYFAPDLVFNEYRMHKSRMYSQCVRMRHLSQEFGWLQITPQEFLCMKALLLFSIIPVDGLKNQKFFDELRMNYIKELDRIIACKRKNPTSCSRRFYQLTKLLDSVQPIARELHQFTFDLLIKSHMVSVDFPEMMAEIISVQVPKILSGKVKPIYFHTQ

Glucocorticoid receptor [7] = target: T4, Glucocorticoid receptor (Homo sapiens, UniProt P04150)
T4 sequence (P04150 whole entry): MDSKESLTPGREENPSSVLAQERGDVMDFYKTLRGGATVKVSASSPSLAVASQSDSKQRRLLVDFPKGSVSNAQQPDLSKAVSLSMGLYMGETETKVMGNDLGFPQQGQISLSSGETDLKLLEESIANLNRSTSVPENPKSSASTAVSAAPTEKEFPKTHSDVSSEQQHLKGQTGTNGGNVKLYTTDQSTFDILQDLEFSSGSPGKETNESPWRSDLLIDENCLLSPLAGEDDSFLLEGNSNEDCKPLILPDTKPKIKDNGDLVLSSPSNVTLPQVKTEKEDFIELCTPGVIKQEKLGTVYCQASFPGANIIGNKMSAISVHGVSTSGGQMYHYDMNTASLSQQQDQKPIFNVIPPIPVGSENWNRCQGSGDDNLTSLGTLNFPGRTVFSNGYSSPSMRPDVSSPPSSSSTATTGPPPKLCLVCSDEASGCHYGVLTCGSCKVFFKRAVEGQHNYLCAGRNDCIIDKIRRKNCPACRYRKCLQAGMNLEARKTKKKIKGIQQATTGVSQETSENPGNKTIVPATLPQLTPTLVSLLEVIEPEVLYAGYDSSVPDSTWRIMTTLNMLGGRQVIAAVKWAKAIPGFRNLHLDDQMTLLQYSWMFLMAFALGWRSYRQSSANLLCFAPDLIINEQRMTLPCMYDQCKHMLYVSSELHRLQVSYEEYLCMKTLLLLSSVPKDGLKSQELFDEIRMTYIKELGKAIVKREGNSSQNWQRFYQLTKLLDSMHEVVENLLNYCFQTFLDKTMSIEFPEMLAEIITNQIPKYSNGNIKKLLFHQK

Glucocorticoid receptor [8] = target: T4, Glucocorticoid receptor; remark: listed apart in the source
[9] = target: T5, Mineralocorticoid receptor (Homo sapiens, UniProt P08235); assay: Antagonistic activity was determined in Human mineralocorticoid receptor(hMR) of CV-1 cells in cotransfection assay.; format: functional, cell-based
T5 sequence (P08235 whole entry): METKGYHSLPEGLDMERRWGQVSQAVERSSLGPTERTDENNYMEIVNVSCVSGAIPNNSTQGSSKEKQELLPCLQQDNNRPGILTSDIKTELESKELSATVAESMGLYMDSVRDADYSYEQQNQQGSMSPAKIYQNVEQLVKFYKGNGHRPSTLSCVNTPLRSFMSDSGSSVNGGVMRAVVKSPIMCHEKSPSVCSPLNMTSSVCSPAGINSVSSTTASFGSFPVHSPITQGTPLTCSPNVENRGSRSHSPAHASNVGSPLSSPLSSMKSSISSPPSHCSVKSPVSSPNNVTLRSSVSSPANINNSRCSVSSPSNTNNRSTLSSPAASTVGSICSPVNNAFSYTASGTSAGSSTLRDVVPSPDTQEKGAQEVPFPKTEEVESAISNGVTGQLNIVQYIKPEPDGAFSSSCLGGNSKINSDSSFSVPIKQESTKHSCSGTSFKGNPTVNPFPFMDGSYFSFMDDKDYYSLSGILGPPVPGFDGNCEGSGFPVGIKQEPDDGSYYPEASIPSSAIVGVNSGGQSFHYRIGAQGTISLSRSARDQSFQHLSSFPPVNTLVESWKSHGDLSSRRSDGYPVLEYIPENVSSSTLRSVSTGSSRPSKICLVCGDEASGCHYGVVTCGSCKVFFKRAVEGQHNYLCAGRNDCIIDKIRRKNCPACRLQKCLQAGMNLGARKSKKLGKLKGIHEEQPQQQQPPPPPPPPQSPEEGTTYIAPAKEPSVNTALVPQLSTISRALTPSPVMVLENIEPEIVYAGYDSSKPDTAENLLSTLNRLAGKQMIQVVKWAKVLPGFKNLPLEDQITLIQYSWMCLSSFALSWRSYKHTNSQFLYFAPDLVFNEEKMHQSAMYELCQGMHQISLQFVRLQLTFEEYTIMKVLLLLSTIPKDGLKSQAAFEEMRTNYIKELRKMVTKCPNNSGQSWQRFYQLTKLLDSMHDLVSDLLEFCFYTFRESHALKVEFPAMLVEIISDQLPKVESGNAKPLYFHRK

Androgen receptor [10] = target: T3, Androgen receptor; remark: listed apart in the source
Glucocorticoid receptor [11] = target: T4, Glucocorticoid receptor; assay: Agonist activity against Human glucocorticoid receptor(hGR) expressed in CV-1 cells; format: functional, cell-based

With CC(=O)c1ccc(C2Oc3ccccc3-c3ccc4c(c32)C(C)=CC(C)(C)N4)cc1 (stereo unspecified) the EC50 (Progesterone receptor [1]) was > 10 µM, the IC50 (Progesterone receptor [2]) was 0.132 µM and the Ki (Progesterone receptor [3]) was 0.0088 µM. For the same compound, the Efficacy [4] was < 20% and the Efficacy [5] was 68%.

CC1=CC(C)(C)Nc2ccc3c(c21)C(c1cccc(F)c1)Oc1ccccc1-3 (stereo unspecified) gave an EC50 (Progesterone receptor [1]) of 0.008 µM, an IC50 (Progesterone receptor [2]) of 0.15 µM and a Ki (Progesterone receptor [3]) of 0.00069 µM. The Efficacy [4] was 48% and the Efficacy [5] was 74%.

In the case of COc1ccc(C2Oc3ccccc3-c3ccc4c(c32)C(C)=CC(C)(C)N4)cc1 (stereo unspecified), the EC50 (Progesterone receptor [1]) is reported as > 10 µM, the IC50 (Progesterone receptor [2]) is reported as 0.105 µM and the Ki (Progesterone receptor [3]) is reported as 0.0133 µM. The Efficacy [4] was < 20% and the Efficacy [5] was 65%.

With CC1=CC(C)(C)Nc2ccc3c(c21)C(c1ccccc1)Oc1ccccc1-3 (stereo unspecified) the EC50 (Progesterone receptor [1]) was 0.156 µM, the IC50 (Progesterone receptor [2]) was 0.29 µM and the Ki (Progesterone receptor [3]) was 0.0036 µM. It also gave a Ki (Androgen receptor [6]) of 1.86 µM, a Ki (Glucocorticoid receptor [7]) of 0.154 µM and an IC50 (Glucocorticoid receptor [8]) of 0.226 µM. For the same compound, the IC50 [9] was 0.354 µM and the IC50 (Androgen receptor [10]) was 0.745 µM.

CC1=CC(C)(C)Nc2ccc3c(c21)C(c1ccc(F)cc1)Oc1ccccc1-3 (stereo unspecified) gave an EC50 (Progesterone receptor [1]) of 0.008 µM, an IC50 (Progesterone receptor [2]) of 0.342 µM and a Ki (Progesterone receptor [3]) of 0.0053 µM. For the same compound, the Efficacy [4] was 28% and the Efficacy [5] was 77%.

Compound CC(=O)O[C@]1(C(C)=O)CC[C@H]2[C@@H]3C[C@H](C)C4=CC(=O)CC[C@]4(C)[C@H]3CC[C@@]21C [MEDROXYPROGESTERONE ACETATE] has an EC50 (Glucocorticoid receptor [11]) of 0.01 µM, a Ki (Glucocorticoid receptor [7]) of 0.0132 µM and an IC50 [9] of 1.2 µM.

With CC1=CC(C)(C)Nc2ccc3c(c21)C(c1ccc(C(F)(F)F)cc1)Oc1ccccc1-3 (stereo unspecified) the EC50 (Progesterone receptor [1]) was 0.033 µM, the IC50 (Progesterone receptor [2]) was 0.15 µM and the Ki (Progesterone receptor [3]) was 0.0108 µM. It also gave an Efficacy [4] of 35% and an Efficacy [5] of 49%.

Compound CC1=CC(C)(C)Nc2ccc3c(c21)C(c1cc(F)cc(Br)c1)Oc1ccccc1-3 (stereo unspecified) has an EC50 (Progesterone receptor [1]) of 0.027 µM, an IC50 (Progesterone receptor [2]) of 1.21 µM and a Ki (Progesterone receptor [3]) of 0.0024 µM. It also gave an Efficacy [4] of 49% and an Efficacy [5] of 65%.

For CC1=CC(C)(C)Nc2ccc3c(c21)C(c1ccc(F)c(C(F)(F)F)c1)Oc1ccccc1-3 (stereo unspecified), the EC50 (Progesterone receptor [1]) was 0.025 µM, the IC50 (Progesterone receptor [2]) was 4.6 µM and the Ki (Progesterone receptor [3]) was 0.0068 µM. For the same compound, the Efficacy [4] was 60% and the Efficacy [5] was 56%.

With CC1=CC(C)(C)Nc2ccc3c(c21)C(c1ccc(Br)nc1)Oc1ccccc1-3 (stereo unspecified) the EC50 (Progesterone receptor [1]) was 3.9 µM, the IC50 (Progesterone receptor [2]) was 0.054 µM and the Ki (Progesterone receptor [3]) was 0.0039 µM. For the same compound, the Efficacy [4] was 24% and the Efficacy [5] was 86%.

CC1=CC(C)(C)Nc2ccc3c(c21)C(c1cccc(Br)n1)Oc1ccccc1-3 (stereo unspecified) gave an EC50 (Progesterone receptor [1]) of 1.7 µM, an IC50 (Progesterone receptor [2]) of 0.071 µM and a Ki (Progesterone receptor [3]) of 0.0138 µM. It also gave an Efficacy [4] of 21% and an Efficacy [5] of 86%.
